Reference: ChEMBL document CHEMBL1149137, “Synthesis, screening, and molecular modeling of new potent and selective antagonists at the alpha 1d adrenergic receptor” (J Med Chem, 2004)

Legend:
[1] = biological target: T1, 5-hydroxytryptamine receptor 1A (Homo sapiens, UniProt P08908); assay: Binding affinity to human 5-hydroxytryptamine 1A receptor was measured using [3H]-8-hydroxy-2-(di-n-propylamine) tetraline [3H]8-OH-DPAT) as radioligand
T1 sequence (P08908 whole entry): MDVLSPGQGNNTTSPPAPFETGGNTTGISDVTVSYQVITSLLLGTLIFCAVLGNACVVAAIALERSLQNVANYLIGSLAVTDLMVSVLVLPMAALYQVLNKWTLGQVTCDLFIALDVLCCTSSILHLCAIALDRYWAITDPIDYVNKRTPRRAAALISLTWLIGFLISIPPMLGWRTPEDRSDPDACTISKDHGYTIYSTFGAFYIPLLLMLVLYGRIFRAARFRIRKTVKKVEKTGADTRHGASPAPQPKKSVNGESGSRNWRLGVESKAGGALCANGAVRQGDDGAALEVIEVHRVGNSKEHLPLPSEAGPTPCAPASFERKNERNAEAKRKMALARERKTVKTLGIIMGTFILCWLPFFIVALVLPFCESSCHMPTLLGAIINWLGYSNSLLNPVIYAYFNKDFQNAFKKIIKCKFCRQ

[2] = biological target: Alpha-1A adrenergic receptor (Homo sapiens) (UniProt P35348); assay: In vitro binding affinity towards alpha-1A adrenergic receptor through displacement of [3H]prazosin in cloned human receptor.
[3] = biological target: Alpha-1D adrenergic receptor (Homo sapiens) (UniProt P25100); assay: Binding affinity to the adrenergic receptor alpha-1D of cloned human receptor
[4] = biological target: T2, Alpha-1A adrenergic receptor (Rattus norvegicus) (UniProt P43140); settings: Vas deferens
T2 sequence (whole entry): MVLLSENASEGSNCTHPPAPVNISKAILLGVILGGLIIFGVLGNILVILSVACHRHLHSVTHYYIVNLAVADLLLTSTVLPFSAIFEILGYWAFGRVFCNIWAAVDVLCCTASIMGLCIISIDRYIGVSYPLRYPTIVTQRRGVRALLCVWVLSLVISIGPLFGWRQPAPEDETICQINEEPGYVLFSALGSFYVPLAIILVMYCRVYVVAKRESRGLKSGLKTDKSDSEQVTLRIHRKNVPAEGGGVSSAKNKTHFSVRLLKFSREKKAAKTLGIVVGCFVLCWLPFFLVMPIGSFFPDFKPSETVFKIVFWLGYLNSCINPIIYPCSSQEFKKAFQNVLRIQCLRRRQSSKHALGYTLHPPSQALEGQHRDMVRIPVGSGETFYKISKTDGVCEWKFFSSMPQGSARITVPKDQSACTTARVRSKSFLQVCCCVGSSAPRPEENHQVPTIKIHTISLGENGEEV

[5] = biological target: T3, Alpha-1D adrenergic receptor (Rattus norvegicus) (UniProt P23944); settings: Aorta
T3 sequence (whole entry): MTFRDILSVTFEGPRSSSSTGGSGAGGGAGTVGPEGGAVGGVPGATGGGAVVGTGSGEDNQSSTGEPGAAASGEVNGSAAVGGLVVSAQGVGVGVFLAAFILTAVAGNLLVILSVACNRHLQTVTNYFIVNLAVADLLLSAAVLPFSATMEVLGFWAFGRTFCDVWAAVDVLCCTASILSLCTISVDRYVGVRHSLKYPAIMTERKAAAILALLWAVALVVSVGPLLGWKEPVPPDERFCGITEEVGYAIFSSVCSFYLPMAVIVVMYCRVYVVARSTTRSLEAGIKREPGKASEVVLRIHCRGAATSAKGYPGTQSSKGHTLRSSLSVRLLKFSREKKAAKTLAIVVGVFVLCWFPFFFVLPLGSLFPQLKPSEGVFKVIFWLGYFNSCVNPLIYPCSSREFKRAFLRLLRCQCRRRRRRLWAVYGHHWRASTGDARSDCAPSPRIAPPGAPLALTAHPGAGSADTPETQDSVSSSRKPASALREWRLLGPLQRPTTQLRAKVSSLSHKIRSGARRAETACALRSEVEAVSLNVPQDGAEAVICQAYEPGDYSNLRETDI

[6] = biological target: T3, Alpha-1D adrenergic receptor (Rattus norvegicus); assay: Fraction involved in salt bridge interactions with Asp3:11 part of the alpha-1D adrenergic receptor
Procedure, shortened: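 Comparative models were built on a rhodopsin template and refined by energy minimization and MD. Docking used MCSS, and the value is the fraction of substituted phenylpiperazines forming a salt bridge with receptor Asp3:11.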

Compound | Ki [1] | Ki [2] | Ki [3] | pKB [4] | pKB [5] | Activity [6]
COc1ccccc1N1CCN(CCN2C(=O)CC3(CCNCC3)CC2=O)CC1 | > 1 µM | 0.631 µM | 0.0717 µM | – | – | –
Clc1ccccc1N1CCN(CCN2CCC3(CCCC3)CC2)CC1 | 0.0854 µM | > 1 µM | 0.00874 µM | – | – | –
O=C1CC2(CCCC2)CCN1CCN1CCN(c2cc(Cl)ccc2Cl)CC1 | – | – | 0.00011 µM | 7 | 8.89 | –
Cc1ccc(Cl)cc1N1CCN(CCN2C(=O)CC3(CCCC3)CC2=O)CC1 | 0.135 µM | 0.19 µM | 0.00037 µM | – | – | –
O=C1CC2(CCCC2)CC(=O)N1CCN1CCN(c2ccccc2)CC1 | 0.0357 µM | 3.35 µM | 0.00432 µM | – | – | –
COc1cccc(N2CCN(CCN3C(=O)CC4(CCCC4)CC3=O)CC2)c1 | 0.0134 µM | > 1 µM | 0.0543 µM | – | – | –
O=C1CC2(CCCC2)CC(=O)N1CCN1CCN(c2cc(Cl)ccc2Cl)CC1 | – | – | 0.00013 µM | – | 8.99 | 0.4
O=C1CC2(CCCC2)CC(=O)N1CCN1CCC(c2ccccc2)CC1 | 0.0259 µM | > 1 µM | 0.00366 µM | – | – | –
COc1ccccc1N1CCN(CCN2C(=O)CC3(CCN(Cc4ccccc4)CC3)CC2=O)CC1 | > 1 µM | 0.294 µM | 0.0351 µM | – | – | –
COc1ccccc1N1CCN(CCN2CCC3(CCCC3)CC2=O)CC1 | 0.00233 µM | 0.0544 µM | 0.00037 µM | – | – | –
N#Cc1ccccc1N1CCN(CCN2C(=O)CC3(CCCC3)CC2=O)CC1 | 0.00537 µM | 0.214 µM | 0.00093 µM | – | – | –
CN(CCOc1cc(Cl)ccc1Cl)CCN1C(=O)CC2(CCCC2)CC1=O | > 1 µM | 0.414 µM | 0.0191 µM | – | – | –
O=C1CC2(C=CN1CCN1CCN(c3ccccc3Cl)CC1)CCCC2 | 0.00938 µM | 0.0539 µM | 0.00084 µM | – | – | –
COc1ccccc1N1CCN(CCN2C(=O)CC3(CCCC3)CC2=O)CC1 [BMY-7378] | 0.0008 µM | – | – | – | – | 0.3
O=C1CC2(CCCC2)CC(=O)N1CCN1CCCN(c2ccccc2Cl)CC1 | 0.00034 µM | 0.295 µM | 0.00138 µM | – | – | –
O=C1CC2(CCCC2)CC(=O)N1CCCN1CCN(c2cc(Cl)ccc2Cl)CC1 | 0.401 µM | 0.00285 µM | 0.00172 µM | – | – | –
